In ChEMBL document CHEMBL5036367, “The BASHY Platform Enables the Assembly of a Fluorescent Bortezomib-GV1001 Conjugate” (ACS Med Chem Lett, 2022):

Assays:
[1] = test system: HT-29; assay: Cytotoxicity against human HT-29 cells assessed as reduction in cell viability incubated for 24 hrs by MTT assay; type: functional, cell-based; conditions: HT-29, 24 h
[2] = test system: HeLa; assay: Cytotoxicity against oleic acid-induced human HeLa cells assessed as reduction in cell viability incubated for 24 hrs by MTT assay; type: functional, cell-based
[3] = test system: HeLa; assay: Cytotoxicity against human HeLa cells assessed as reduction in cell viability incubated for 24 hrs by MTT assay; type: functional, cell-based
[4] = Drug uptake in lysosomes of human HT-29 cells assessed as accumulation in lipid droplets by LysoTracker Red and Nile red staining based confocal microscopic analysis; type: ADME, cell-based
Summary of the method: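 HT-29 cells were imaged by confocal fluorescence microscopy using the compound's own fluorescence. Co-staining was with LysoTracker Deep Red for lysosomes and Nile Red for lipid droplets. Colocalization was expressed as the Pearson's correlation coefficient.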

[5] = Stability of compound in ammonium acetate assessed as half life at pH 7; type: physicochemical

| SMILES | IC50 [1] [nM] | IC50 [2] [nM] | IC50 [3] [nM] | Drug uptake [4] | half-life [5] [h] |
| --- | --- | --- | --- | --- | --- |
| COc1ccc2c(c1)O[B-]1([C@H](CC(C)C)NC(=O)[C@@H](Cc3ccccc3)NC(=O)c3cnccn3)OC(=O)C(c3ccccc3)=N[N+]1=C2c1ccccc1 (stereo partly specified) | 450 | – | – | – | – |
| CCc1c2c(nc3ccc(O)cc13)-c1cc3c(c(=O)n1C2)COC(=O)[C@]3(O)CC [7-ETHYL-10-HYDROXYCAMPTOTHECIN] | – | > 1000 | 349 | – | – |
| CC[C@H](C)[C@H](NC(=O)[C@H](Cc1ccccc1)NC(=O)[C@H](CCCNC(=N)N)NC(=O)[C@H](CC(C)C)NC(=O)[C@H](CCCNC(=N)N)NC(=O)[C@H](CO)NC(=O)[C@@H](NC(=O)[C@H](CC(C)C)NC(=O)[C@H](CC(C)C)NC(=O)[C@H](C)NC(=O)[C@@H]1CCCN1C(=O)[C@H](CCCNC(=N)N)NC(=O)[C@H](C)NC(=O)[C@@H](N)CCC(=O)O)[C@@H](C)O)C(=O)N1CCC[C@H]1C(=O)N[C@@H](CCCCN)C(=O)N[C@H](CSC1CC(=O)N(CCC(=O)NCCOCCOCCOCCOCCC(=O)NCCC(=O)N2Cc3ccccc3-c3c(nnn3CCOCCOCCOCCOc3ccc4c(c3)O[B-]3([C@@H](CC(C)C)NC(=O)[C@@H](Cc5ccccc5)NC(=O)c5cnccn5)OC(=O)C(c5ccccc5)=N[N+]3=C4c3ccccc3)-c3ccccc32)C1=O)C(=O)O (stereo partly specified) | 100 | – | – | Not Active | – |
| CCC1=[N+]2N=C(c3ccccc3)C(=O)O[B-]2([C@H](CC(C)C)NC(=O)[C@@H](Cc2ccccc2)NC(=O)c2cnccn2)Oc2cc(OC)ccc21 (stereo partly specified) | 19.5 | > 200 | 134 | Active | 13 |
| COc1cccc2c1C(=O)c1c(O)c3c(c(O)c1C2=O)C[C@@](O)(C(=O)CO)C[C@@H]3O[C@H]1C[C@H](N)[C@H](O)[C@H](C)O1 [DOXORUBICIN] | – | > 1000 | 90 | – | – |
| CCC1=[N+]2N=C(c3ccccc3)C(=O)O[B-]2(c2ccccc2)Oc2cc(OC)ccc21 (stereo unspecified) | – | – | – | Active | – |
| CC(C)C[C@H](NC(=O)[C@H](Cc1ccccc1)NC(=O)c1cnccn1)B(O)O [BORTEZOMIB] | 3.2 | > 200 | 20 | – | – |
